Experimental findings from ChEMBL document CHEMBL3608301, “Phenolic Compounds from Atriplex littoralis and Their Radiation-Mitigating Activity” (J Nat Prod, 2015) are described below.

The structures appear in SMILES notation.

Series [1] concerns PBL. Description: Radioprotective activity in 2-Gy gamma irradiated human PBL assessed as incidence of micronuclei in binucleated cells at 3.1 uM treated for 2 to 19 hrs followed by compound washout measured after 72 hrs by cytochalasin-B-blocked micronucleus assay (reference value: 1.2 +/- 0.03). In kind it is functional. An outline of the steps:
(§1)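 Venous blood from five healthy male volunteers was γ-irradiated at 2 Gy (0.45 Gy/min) at room temperature and cultured. Compounds (0.8−7.4 μM final) were added 2 to 19 h after irradiation, at 37 °C. Cultures were then rinsed and moved to fresh RPMI 1640 for 72 h. Cytokinesis-block micronucleus assay: ≥1000 binucleated cells scored per sample (Countryman–Heddle criteria). Controls were non-treated irradiated cultures; one-way ANOVA with Tukey test.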

Series [2] concerns PBL. Description: Toxicity in 2-Gy gamma irradiated human PBL assessed as cytokinesis-block proliferation index at 0.8 uM treated for 2 to 19 hrs followed by compound washout measured after 72 hrs (reference value: 1.6 +/- 0.1). In kind it is cell-based.
The subject of series [3] is PBL. Description: Toxicity in 2-Gy gamma irradiated human PBL assessed as cytokinesis-block proliferation index at 1.5 uM treated for 2 to 19 hrs followed by compound washout measured after 72 hrs (reference value: 1.6 +/- 0.1). It is filed as cell-based.
For series [4], the system named is PBL. Description: Toxicity in 2-Gy gamma irradiated human PBL assessed as cytokinesis-block proliferation index at 3.1 uM treated for 2 to 19 hrs followed by compound washout measured after 72 hrs (reference value: 1.6 +/- 0.1). In kind it is cell-based.
Series [5] deals with PBL. Description: Radioprotective activity in 2-Gy gamma irradiated human PBL assessed as binucleated cells with micronuclei at 0.8 uM treated for 2 to 19 hrs followed by compound washout measured after 72 hrs by cytochalasin-B-blocked micronucleus assay (reference value: 15.5 +/- 0.6%). In kind it is functional. An outline of the steps:
as §1

The test system of series [6] is PBL. In words: Radioprotective activity in 2-Gy gamma irradiated human PBL assessed as binucleated cells with micronuclei at 1.5 uM treated for 2 to 19 hrs followed by compound washout measured after 72 hrs by cytochalasin-B-blocked micronucleus assay (reference value: 15.5 +/- 0.6%). In kind it is functional. Summed up: as §1
For series [7], the system named is PBL. In words: Radioprotective activity in 2-Gy gamma irradiated human PBL assessed as binucleated cells with micronuclei at 3.1 uM treated for 2 to 19 hrs followed by compound washout measured after 72 hrs by cytochalasin-B-blocked micronucleus assay (reference value: 15.5 +/- 0.6%). It is filed as functional. An outline of the steps: as §1
In series [8] the test system is PBL. In words: Radioprotective activity in 2-Gy gamma irradiated human PBL assessed as incidence of micronuclei in 1000 binucleated cells at 0.8 uM treated for 2 to 19 hrs followed by compound washout measured after 72 hrs by cytochalasin-B-blocked micronucleus assay (reference value: 183 +/- 9.6). It is filed as functional. Summed up: as §1
Series [9] has as its system PBL. Description: Radioprotective activity in 2-Gy gamma irradiated human PBL assessed as incidence of micronuclei in 1000 binucleated cells at 1.5 uM treated for 2 to 19 hrs followed by compound washout measured after 72 hrs by cytochalasin-B-blocked micronucleus assay (reference value: 183 +/- 9.6). It is filed as functional. Summed up:
as §1

Series [10] relates to PBL. Description: Radioprotective activity in 2-Gy gamma irradiated human PBL assessed as incidence of micronuclei in 1000 binucleated cells at 3.1 uM treated for 2 to 19 hrs followed by compound washout measured after 72 hrs by cytochalasin-B-blocked micronucleus assay (reference value: 183 +/- 9.6). It is filed as functional. Summed up:
as §1

The test system of series [11] is PBL. In words: Radioprotective activity in 2-Gy gamma irradiated human PBL assessed as frequency of micronuclei at 1.5 uM treated for 2 to 19 hrs followed by compound washout measured after 72 hrs by cytochalasin-B-blocked micronucleus assay relative to control. It is filed as functional. Summed up:
as §1

Series [12] relates to PBL. In words: Radioprotective activity in 2-Gy gamma irradiated human PBL assessed as frequency of micronuclei at 3.1 uM treated for 2 to 19 hrs followed by compound washout measured after 72 hrs by cytochalasin-B-blocked micronucleus assay relative to control. In kind it is functional. An outline of the steps:
as §1

For series [13], the system named is PBL. In words: Radioprotective activity in 2-Gy gamma irradiated human PBL assessed as incidence of micronuclei in binucleated cells at 0.8 uM treated for 2 to 19 hrs followed by compound washout measured after 72 hrs by cytochalasin-B-blocked micronucleus assay (reference value: 1.2 +/- 0.03). In kind it is functional. Summed up: as §1
Series [14] deals with PBL. In words: Radioprotective activity in 2-Gy gamma irradiated human PBL assessed as incidence of micronuclei in binucleated cells at 1.5 uM treated for 2 to 19 hrs followed by compound washout measured after 72 hrs by cytochalasin-B-blocked micronucleus assay (reference value: 1.2 +/- 0.03). It is filed as functional. An outline of the steps: as §1
Series [15] relates to PBL. Description: Radioprotective activity in 2-Gy gamma irradiated human PBL assessed as frequency of micronuclei at 0.8 uM treated for 2 to 19 hrs followed by compound washout measured after 72 hrs by cytochalasin-B-blocked micronucleus assay relative to control. In kind it is functional. Summed up: as §1
For series [16], the system named is PBL. In words: Toxicity in 2-Gy gamma irradiated human PBL assessed as cytokinesis-block proliferation index at 3 uM treated for 2 to 19 hrs followed by compound washout measured after 72 hrs (reference value: 1.6 +/- 0.1). In kind it is cell-based.
The subject of series [17] is PBL. In words: Radioprotective activity in 2-Gy gamma irradiated human PBL assessed as binucleated cells with micronuclei at 3 uM treated for 2 to 19 hrs followed by compound washout measured after 72 hrs by cytochalasin-B-blocked micronucleus assay (reference value: 15.5 +/- 0.6%). In kind it is functional. Summed up:
as §1

The test system of series [18] is PBL. In words: Radioprotective activity in 2-Gy gamma irradiated human PBL assessed as incidence of micronuclei in 1000 binucleated cells at 3 uM treated for 2 to 19 hrs followed by compound washout measured after 72 hrs by cytochalasin-B-blocked micronucleus assay (reference value: 183 +/- 9.6). In kind it is functional. An outline of the steps: as §1
Series [19] concerns PBL. Description: Radioprotective activity in 2-Gy gamma irradiated human PBL assessed as incidence of micronuclei in binucleated cells at 3 uM treated for 2 to 19 hrs followed by compound washout measured after 72 hrs by cytochalasin-B-blocked micronucleus assay (reference value: 1.2 +/- 0.03). It is filed as functional. Summed up: as §1
For series [20], the system named is PBL. In words: Radioprotective activity in 2-Gy gamma irradiated human PBL assessed as frequency of micronuclei at 3 uM treated for 2 to 19 hrs followed by compound washout measured after 72 hrs by cytochalasin-B-blocked micronucleus assay relative to control. It is filed as functional. Summed up: as §1
The subject of series [21] is PBL. In words: Toxicity in 2-Gy gamma irradiated human PBL assessed as cytokinesis-block proliferation index at 4.7 uM treated for 2 to 19 hrs followed by compound washout measured after 72 hrs (reference value: 1.6 +/- 0.1). In kind it is cell-based.
The test system of series [22] is PBL. In words: Radioprotective activity in 2-Gy gamma irradiated human PBL assessed as binucleated cells with micronuclei at 4.7 uM treated for 2 to 19 hrs followed by compound washout measured after 72 hrs by cytochalasin-B-blocked micronucleus assay (reference value: 15.5 +/- 0.6%). It is filed as functional.
Series [23] concerns PBL. Description: Radioprotective activity in 2-Gy gamma irradiated human PBL assessed as incidence of micronuclei in 1000 binucleated cells at 4.7 uM treated for 2 to 19 hrs followed by compound washout measured after 72 hrs by cytochalasin-B-blocked micronucleus assay (reference value: 183 +/- 9.6). It is filed as functional.
Series [24] has as its system PBL. Description: Radioprotective activity in 2-Gy gamma irradiated human PBL assessed as incidence of micronuclei in binucleated cells at 4.7 uM treated for 2 to 19 hrs followed by compound washout measured after 72 hrs by cytochalasin-B-blocked micronucleus assay (reference value: 1.2 +/- 0.03). It is filed as functional.
The subject of series [25] is PBL. Description: Radioprotective activity in 2-Gy gamma irradiated human PBL assessed as frequency of micronuclei at 4.7 uM treated for 2 to 19 hrs followed by compound washout measured after 72 hrs by cytochalasin-B-blocked micronucleus assay relative to control. In kind it is functional.

On to `COc1cc(-c2oc3cc4c(c(O)c3c(=O)c2O[C@@H]2O[C@H](CO[C@@H]3O[C@@H](C)[C@H](O)[C@@H](O)[C@H]3O)[C@@H](O)[C@H](O)[C@H]2O)OCO4)ccc1O`, for which the Activity in the series with PBL [1] was 1.2; with PBL [2] it was 1.6; in the series with PBL [3], 1.6; in the series with PBL [4] it was 1.6; with PBL [5], 11.2%; in the series on PBL [6], 10.8%. Also, the Activity was found to be 11.7% with PBL [7]; 126.6 in the series with PBL [8]; 131.3 in the series on PBL [9]; 141.4 in the series with PBL [10]; 71.7% with PBL [11]; 77.3% with PBL [12]. The Activity with PBL [13] is recorded as 1.2; in the series with PBL [14], 1.2; in the series on PBL [15], 69.2%.

Regarding `CO[C@@]12[C@H](COC(N)=O)C3=C(C(=O)C(C)=C(N)C3=O)N1C[C@@H]1N[C@@H]12` [MITOMYCIN], the Activity in the series on PBL [16] turned out to be 1.6; in the series on PBL [17] it was 17.9%; in the series with PBL [18] it was 226.1; in the series on PBL [19], 1.3; with PBL [20], 123.5%.

With `NCCCNCCSP(=O)(O)O` [AMIFOSTINE], the Activity is listed as 1.6 in the series on PBL [21]; 13.9% in the series with PBL [22]; 166 in the series on PBL [23]; 1.2 in the series with PBL [24]; 90.7% with PBL [25].

Take `COc1cc(-c2oc3cc4c(c(O)c3c(=O)c2O[C@@H]2O[C@H](CO)[C@@H](O)[C@H](O)[C@H]2O[C@@H]2O[C@@H](C)[C@H](O)[C@@H](O)[C@H]2O)OCO4)ccc1O`: the Activity in the series on PBL [1] stood at 1.2; with PBL [2], 1.7; with PBL [3] it was 1.7; in the series on PBL [4] it was 1.8; with PBL [5], 14.4%; in the series on PBL [6], 14.1%. For the same compound, the Activity worked out at 14.3% with PBL [7]; 172 with PBL [8]; 170.9 with PBL [9]; 175.3 in the series with PBL [10]; 93.4% in the series with PBL [11]; 95.8% in the series with PBL [12]. Further, the Activity in the series with PBL [13] is 1.2; in the series on PBL [14], 1.2; in the series on PBL [15], 94%.

As to `C[C@@H]1O[C@@H](O[C@H]2[C@H](Oc3c(-c4ccc(O)c(O)c4)oc4cc5c(c(O)c4c3=O)OCO5)O[C@H](CO)[C@@H](O)[C@@H]2O)[C@H](O)[C@H](O)[C@H]1O`, the Activity is reported as 1.2 with PBL [1]; 1.7 with PBL [2]; 1.7 in the series with PBL [3]; 1.7 with PBL [4]; 15.1% with PBL [5]; 14.1% in the series with PBL [6]. In addition, the Activity in the series on PBL [7] is 15.3%; in the series on PBL [8], 181; in the series on PBL [9] it was 178.8; with PBL [10], 187; with PBL [11], 97.7%; in the series with PBL [12], 102.2%. Further, the Activity in the series with PBL [13] was 1.2; in the series with PBL [14] it was 1.3; with PBL [15], 98.9%.
